Test results reported in ChEMBL document CHEMBL3769382, “Structure-Based Discovery of Novel and Selective 5-Hydroxytryptamine 2B Receptor Antagonists for the Treatment of Irritable Bowel Syndrome” (J Med Chem, 2016).
pIC50, pKi: −log10 of the molar value.

Assays:
[1] = molecular target: T1, 5-hydroxytryptamine receptor 2B (Homo sapiens, UniProt P41595); experiment: Antagonist activity at 5-HT2B receptor (unknown origin) expressed in CHO-K1 cells assessed as calcium flux at 1 uM after 60 mins by FLIPR assay; type: functional, cell-based
T1 sequence (P41595 whole entry): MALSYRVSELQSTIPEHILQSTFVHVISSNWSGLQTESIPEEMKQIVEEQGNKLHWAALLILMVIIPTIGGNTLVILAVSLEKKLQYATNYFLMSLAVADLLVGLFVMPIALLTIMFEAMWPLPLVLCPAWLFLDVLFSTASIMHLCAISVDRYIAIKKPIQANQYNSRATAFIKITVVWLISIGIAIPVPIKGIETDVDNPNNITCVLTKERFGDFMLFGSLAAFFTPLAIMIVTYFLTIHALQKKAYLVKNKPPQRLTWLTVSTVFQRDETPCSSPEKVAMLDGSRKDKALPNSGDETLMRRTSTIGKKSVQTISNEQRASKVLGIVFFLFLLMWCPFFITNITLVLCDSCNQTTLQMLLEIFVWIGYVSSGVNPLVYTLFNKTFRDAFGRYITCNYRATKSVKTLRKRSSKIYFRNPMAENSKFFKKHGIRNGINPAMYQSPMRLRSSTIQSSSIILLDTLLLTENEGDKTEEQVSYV
How it was run: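 CHO-K1 cells stably expressing 5-HT2B receptor, antagonist mode, calcium flux read-out. Compounds screened at 10 μM and 1 μM; dose-response curves run for compounds active in the screen to give IC50.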

[2] = molecular target: T1, 5-hydroxytryptamine receptor 2B; experiment: Displacement of [3H]LSD from 5-HT2B receptor (unknown origin) after 1.5 hrs by microbeta scintillation counting method
[3] = molecular target: T2, 5-hydroxytryptamine receptor 2C (Homo sapiens, UniProt P28335); experiment: Displacement of [3H]LSD from 5-HT2C receptor (unknown origin) after 1.5 hrs by microbeta scintillation counting method
T2 sequence (P28335 whole entry): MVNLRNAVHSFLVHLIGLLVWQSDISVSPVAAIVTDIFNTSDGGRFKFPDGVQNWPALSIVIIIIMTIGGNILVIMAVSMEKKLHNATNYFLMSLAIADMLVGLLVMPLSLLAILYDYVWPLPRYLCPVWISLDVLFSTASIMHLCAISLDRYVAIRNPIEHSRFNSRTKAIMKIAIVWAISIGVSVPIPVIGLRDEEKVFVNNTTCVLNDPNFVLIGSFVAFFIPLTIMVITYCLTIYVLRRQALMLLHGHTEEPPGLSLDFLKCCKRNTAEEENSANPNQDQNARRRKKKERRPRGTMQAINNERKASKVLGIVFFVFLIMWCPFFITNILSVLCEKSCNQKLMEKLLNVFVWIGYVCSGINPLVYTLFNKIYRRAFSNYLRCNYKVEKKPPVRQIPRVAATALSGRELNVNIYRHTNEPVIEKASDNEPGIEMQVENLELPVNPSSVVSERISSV

[4] = molecular target: T3, 5-hydroxytryptamine receptor 3A (Homo sapiens, UniProt P46098); experiment: Displacement of [3H]LY278584 from 5-HT3 receptor (unknown origin) after 1.5 hrs by microbeta scintillation counting method
T3 sequence (P46098 whole entry): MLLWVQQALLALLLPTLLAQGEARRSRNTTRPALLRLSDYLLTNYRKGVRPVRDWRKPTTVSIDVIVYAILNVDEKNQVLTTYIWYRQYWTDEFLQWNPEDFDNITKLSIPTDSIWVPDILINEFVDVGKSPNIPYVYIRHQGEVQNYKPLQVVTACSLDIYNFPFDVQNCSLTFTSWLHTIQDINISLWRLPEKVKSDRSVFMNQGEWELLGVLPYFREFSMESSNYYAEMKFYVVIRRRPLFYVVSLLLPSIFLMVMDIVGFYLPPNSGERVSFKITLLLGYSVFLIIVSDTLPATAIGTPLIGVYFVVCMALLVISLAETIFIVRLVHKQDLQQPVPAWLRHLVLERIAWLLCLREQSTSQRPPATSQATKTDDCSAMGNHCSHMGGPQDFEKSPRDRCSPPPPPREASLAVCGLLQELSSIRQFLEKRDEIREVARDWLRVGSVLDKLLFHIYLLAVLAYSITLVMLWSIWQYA

[5] = molecular target: 5-hydroxytryptamine receptor 5A (Homo sapiens, UniProt P47898); experiment: Displacement of [3H]LSD from 5-HT5A receptor (unknown origin) after 1.5 hrs by microbeta scintillation counting method
5-hydroxytryptamine receptor 5A, sequence (P47898 whole entry): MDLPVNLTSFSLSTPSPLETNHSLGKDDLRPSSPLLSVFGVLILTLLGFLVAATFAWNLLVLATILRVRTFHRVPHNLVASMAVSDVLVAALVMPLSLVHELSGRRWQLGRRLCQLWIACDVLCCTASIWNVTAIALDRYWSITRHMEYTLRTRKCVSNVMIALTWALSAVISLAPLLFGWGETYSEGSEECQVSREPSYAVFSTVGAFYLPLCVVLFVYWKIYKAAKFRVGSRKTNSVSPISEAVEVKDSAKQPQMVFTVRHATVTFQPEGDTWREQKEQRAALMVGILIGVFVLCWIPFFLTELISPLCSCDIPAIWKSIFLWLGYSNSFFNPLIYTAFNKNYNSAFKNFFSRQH

[6] = molecular target: 5-hydroxytryptamine receptor 6 (Homo sapiens, UniProt P50406); experiment: Displacement of [3H]LSD from 5-HT6 receptor (unknown origin) after 1.5 hrs by microbeta scintillation counting method
5-hydroxytryptamine receptor 6, sequence (P50406 whole entry): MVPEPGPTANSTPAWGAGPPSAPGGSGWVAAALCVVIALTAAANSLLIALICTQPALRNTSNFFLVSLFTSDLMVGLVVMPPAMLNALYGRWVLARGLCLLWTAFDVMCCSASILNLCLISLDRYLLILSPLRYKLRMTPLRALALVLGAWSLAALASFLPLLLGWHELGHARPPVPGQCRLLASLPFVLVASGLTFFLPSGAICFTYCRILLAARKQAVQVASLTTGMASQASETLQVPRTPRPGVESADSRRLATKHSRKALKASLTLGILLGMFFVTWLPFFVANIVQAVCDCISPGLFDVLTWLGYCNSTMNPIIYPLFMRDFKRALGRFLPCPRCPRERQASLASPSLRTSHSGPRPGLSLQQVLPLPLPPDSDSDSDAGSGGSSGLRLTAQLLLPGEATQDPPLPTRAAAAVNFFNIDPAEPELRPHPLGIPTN

[7] = molecular target: 5-hydroxytryptamine receptor 7 (Homo sapiens, UniProt P34969); experiment: Displacement of [3H]LSD from 5-HT7A receptor (unknown origin) after 1.5 hrs by microbeta scintillation counting method
5-hydroxytryptamine receptor 7, sequence (P34969 whole entry): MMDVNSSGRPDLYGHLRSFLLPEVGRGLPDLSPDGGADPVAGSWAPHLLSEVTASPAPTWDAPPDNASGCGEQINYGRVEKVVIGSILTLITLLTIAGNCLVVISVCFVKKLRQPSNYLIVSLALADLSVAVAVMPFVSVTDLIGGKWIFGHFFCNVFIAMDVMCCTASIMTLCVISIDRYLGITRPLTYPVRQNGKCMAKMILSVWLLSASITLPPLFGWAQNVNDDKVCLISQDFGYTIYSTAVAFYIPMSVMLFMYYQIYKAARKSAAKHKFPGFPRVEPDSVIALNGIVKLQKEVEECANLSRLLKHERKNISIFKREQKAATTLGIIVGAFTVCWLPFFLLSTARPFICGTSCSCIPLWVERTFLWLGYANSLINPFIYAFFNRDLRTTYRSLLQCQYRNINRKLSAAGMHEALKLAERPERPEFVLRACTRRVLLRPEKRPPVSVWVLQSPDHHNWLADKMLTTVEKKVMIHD

[8] = molecular target: 5-hydroxytryptamine receptor 1E (Homo sapiens, UniProt P28566); experiment: Displacement of [3H]-5-HT from 5-HT1E receptor (unknown origin) after 1.5 hrs by microbeta scintillation counting method
5-hydroxytryptamine receptor 1E, sequence (P28566 whole entry): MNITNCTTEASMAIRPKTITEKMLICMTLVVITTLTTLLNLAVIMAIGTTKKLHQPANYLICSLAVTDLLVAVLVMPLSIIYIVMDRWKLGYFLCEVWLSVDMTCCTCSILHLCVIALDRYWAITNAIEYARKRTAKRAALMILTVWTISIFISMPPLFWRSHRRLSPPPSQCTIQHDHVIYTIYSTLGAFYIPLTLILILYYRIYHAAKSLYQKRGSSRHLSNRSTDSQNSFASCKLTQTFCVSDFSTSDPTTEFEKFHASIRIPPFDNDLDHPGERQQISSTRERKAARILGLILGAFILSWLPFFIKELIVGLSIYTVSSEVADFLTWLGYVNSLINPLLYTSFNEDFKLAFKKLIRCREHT

[9] = molecular target: 5-hydroxytryptamine receptor 2A (Homo sapiens, UniProt P28223); experiment: Displacement of [3H]Ketanserin from 5-HT2A receptor (unknown origin) after 1.5 hrs by microbeta scintillation counting method
5-hydroxytryptamine receptor 2A, sequence (P28223 whole entry): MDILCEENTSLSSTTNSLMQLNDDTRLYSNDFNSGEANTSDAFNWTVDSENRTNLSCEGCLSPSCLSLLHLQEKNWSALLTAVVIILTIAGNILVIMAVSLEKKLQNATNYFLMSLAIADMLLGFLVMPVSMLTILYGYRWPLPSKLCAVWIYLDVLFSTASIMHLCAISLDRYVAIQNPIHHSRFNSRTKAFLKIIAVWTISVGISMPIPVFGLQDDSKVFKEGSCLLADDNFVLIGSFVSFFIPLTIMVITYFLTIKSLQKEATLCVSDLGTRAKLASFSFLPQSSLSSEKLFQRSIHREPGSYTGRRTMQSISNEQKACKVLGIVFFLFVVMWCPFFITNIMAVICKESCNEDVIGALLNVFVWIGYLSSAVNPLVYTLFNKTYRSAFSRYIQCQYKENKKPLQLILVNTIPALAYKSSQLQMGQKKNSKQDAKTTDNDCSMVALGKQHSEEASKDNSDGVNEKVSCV

[10] = molecular target: 5-hydroxytryptamine receptor 1D (Homo sapiens, UniProt P28221); experiment: Displacement of [3H][…] from 5-HT1D receptor (unknown origin) after 1.5 hrs by microbeta scintillation counting method
5-hydroxytryptamine receptor 1D, sequence (P28221 whole entry): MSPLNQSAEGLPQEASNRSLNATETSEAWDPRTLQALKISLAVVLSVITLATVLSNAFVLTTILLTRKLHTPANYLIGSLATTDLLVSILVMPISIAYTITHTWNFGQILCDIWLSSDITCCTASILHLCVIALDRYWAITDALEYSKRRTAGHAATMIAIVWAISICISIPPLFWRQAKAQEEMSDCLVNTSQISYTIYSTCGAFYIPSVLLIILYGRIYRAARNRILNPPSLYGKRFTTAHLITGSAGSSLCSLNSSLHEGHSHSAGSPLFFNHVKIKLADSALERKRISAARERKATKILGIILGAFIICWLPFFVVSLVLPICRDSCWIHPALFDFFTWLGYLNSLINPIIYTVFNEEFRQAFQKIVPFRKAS

[11] = molecular target: T4, 5-hydroxytryptamine receptor 1A (Homo sapiens, UniProt P08908); experiment: Displacement of [3H]8-OH-DPAT from 5-HT1A receptor (unknown origin) after 1.5 hrs by microbeta scintillation counting method
T4 sequence (P08908 whole entry): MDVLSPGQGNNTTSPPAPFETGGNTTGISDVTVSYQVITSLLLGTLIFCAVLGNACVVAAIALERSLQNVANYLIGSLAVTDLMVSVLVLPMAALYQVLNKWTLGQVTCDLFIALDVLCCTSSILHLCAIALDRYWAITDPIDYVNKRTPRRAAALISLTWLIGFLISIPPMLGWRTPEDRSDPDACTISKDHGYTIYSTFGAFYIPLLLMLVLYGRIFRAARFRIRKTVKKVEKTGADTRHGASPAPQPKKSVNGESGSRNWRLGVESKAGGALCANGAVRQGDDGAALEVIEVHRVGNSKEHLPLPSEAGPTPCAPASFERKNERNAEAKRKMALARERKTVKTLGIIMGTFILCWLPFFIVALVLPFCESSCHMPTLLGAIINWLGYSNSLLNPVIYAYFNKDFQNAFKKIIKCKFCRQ

[12] = molecular target: 5-hydroxytryptamine receptor 1B (Homo sapiens, UniProt P28222); experiment: Displacement of [3H][…] from 5-HT1B receptor (unknown origin) after 1.5 hrs by microbeta scintillation counting method
5-hydroxytryptamine receptor 1B, sequence (P28222 whole entry): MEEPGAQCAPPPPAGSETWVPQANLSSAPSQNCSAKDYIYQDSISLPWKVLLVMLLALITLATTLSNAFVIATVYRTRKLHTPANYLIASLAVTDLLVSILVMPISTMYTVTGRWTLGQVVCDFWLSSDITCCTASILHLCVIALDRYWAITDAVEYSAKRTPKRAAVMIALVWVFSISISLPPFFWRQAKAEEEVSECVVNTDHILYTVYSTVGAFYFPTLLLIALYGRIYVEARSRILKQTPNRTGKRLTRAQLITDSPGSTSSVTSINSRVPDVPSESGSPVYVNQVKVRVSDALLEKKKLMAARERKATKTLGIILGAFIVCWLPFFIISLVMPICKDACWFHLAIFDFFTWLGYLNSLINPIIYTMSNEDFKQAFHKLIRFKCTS

[13] = system: Rattus norvegicus; experiment: Inhibition of visceral hypersensitivity in Sprague-Dawley rat model of IBS assessed as […] by measuring abdominal contraction at 30 mg/kg, po by colorectal distention test; type: functional; conditions: Abdomen
How it was run: (§1)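 Rat IBS model induced by TNBS injection, then chronic unpredictable mild stress; colon histology checked by HE staining. Compound given orally at 30 mg/kg. Visceral sensitivity scored by abdominal withdrawal reflex, with pain thresholds in mmHg at scores 3 and 4. Compared with control rats; % inhibition derived from thresholds.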

[14] = molecular target: Voltage-gated inwardly rectifying potassium channel KCNH2 (Homo sapiens, UniProt Q12809); experiment: Inhibition of human ERG channel by patch clamp assay
Voltage-gated inwardly rectifying potassium channel KCNH2, sequence (Q12809 whole entry): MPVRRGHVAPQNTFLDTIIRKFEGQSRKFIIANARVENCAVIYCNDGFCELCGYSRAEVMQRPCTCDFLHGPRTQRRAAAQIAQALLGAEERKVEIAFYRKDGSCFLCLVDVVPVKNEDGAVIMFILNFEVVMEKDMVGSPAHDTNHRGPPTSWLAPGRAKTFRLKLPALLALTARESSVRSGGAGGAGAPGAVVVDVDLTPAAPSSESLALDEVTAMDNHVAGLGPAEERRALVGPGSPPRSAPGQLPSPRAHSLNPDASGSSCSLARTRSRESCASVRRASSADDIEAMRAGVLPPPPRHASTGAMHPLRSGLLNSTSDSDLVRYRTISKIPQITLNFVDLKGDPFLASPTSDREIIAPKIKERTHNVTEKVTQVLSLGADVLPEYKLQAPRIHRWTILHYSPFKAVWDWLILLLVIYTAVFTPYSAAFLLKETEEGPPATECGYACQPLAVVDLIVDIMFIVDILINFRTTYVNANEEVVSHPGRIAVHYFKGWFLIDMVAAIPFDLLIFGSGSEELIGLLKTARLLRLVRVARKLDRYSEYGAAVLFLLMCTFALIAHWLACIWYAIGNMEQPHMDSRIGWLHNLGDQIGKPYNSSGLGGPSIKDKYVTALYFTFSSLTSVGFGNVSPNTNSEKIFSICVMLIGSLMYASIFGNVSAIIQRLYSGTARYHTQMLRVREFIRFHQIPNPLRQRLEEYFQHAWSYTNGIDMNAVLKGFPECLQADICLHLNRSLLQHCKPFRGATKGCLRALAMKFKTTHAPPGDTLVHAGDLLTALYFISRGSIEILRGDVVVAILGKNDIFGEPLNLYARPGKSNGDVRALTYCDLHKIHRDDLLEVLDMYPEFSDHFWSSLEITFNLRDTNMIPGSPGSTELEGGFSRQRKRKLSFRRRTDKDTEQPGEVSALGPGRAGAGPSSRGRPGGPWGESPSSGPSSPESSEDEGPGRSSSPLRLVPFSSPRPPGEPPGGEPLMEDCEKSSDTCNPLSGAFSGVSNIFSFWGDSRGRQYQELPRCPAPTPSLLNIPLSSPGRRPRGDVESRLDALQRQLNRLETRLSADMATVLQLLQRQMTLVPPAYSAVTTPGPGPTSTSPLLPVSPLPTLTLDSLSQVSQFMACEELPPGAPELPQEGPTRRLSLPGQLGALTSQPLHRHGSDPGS

[15] = system: Rattus norvegicus; experiment: Acute toxicity in Sprague-Dawley rat at 500 mg/kg, po; type: organism-based; conditions: in vivo
[16] = system: Rattus norvegicus; experiment: Inhibition of visceral hypersensitivity in Sprague-Dawley rat model of IBS assessed as […] by measuring lifting of pelvic structure and arching of body at 30 mg/kg, po by colorectal distention test; type: functional; how it was run: as §1

CCOC(=O)c1cccc(NC2=NC(NC)=NC3(CCCCC3)N2)c1
inhibition [1]: 108%

CCOC(=O)c1cccc(N(C)C2=NC(N)=NC3(CCCCC3)N2)c1
inhibition [1]: 50.4%

CCN(CC)C(=O)c1cccc(NC2=NC(N)=NC3(CCCCC3)N2)c1
inhibition [1]: 40.7%

COc1cccc(NC2=NC(N)=NC3(CCCC3)N2)c1
inhibition [1]: 63%

NC1=NC2(CCCCC2)NC(Nc2cccc(C(=O)C3CC3)c2)=N1
inhibition [1]: 4%

CCOC(=O)c1cccc(NC2=NC(N)=NC3(CCCCC3)N2)c1
pKi [2]: 8.14 | pKi [3]: 6.07 | pKi [4]: < 5.00 | pKi [5]: 6.34 | pKi [6]: 5.45 | pKi [7]: 6.33 | pKi [8]: < 5.00 | pKi [9]: 6.76 | pKi [10]: 5.07 | pKi [11]: 6.15 | pKi [12]: < 5.00 | inhibition [1]: 107%

COc1cccc(NC2=NC(N)=NC3(CCCCC3)N2)c1
inhibition [1]: 84.6%

CCCC(=O)c1cccc(NC2=NC(N)=NC3(CCCCC3)N2)c1
inhibition [1]: 106%

NC1=NC2(CCCCC2)NC(Nc2ccc(Cl)cc2)=N1
inhibition [1]: 57.1%

NC1=NC2(CCCCC2)NC(Nc2cccc(C(=O)O)c2)=N1
inhibition [1]: 4.4%

CCCOC(=O)c1cccc(NC2=NC(N)=NC3(CCCCC3)N2)c1
inhibition [1]: 110%

CCNC(=O)c1cccc(NC2=NC(N)=NC3(CCCCC3)N2)c1
pKi [2]: 7.56 | pKi [3]: 5.72 | pKi [4]: < 5.00 | pKi [5]: 6.00 | pKi [6]: 5.23 | pKi [7]: 6.37 | pKi [8]: < 5.00 | pKi [9]: 5.88 | pKi [10]: < 5.00 | pKi [11]: 5.17 | pKi [12]: < 5.00 | inhibition [1]: 95.5%

Cc1ccc(NC2=NC(N)=NC3(CCCCC3)N2)cc1
inhibition [1]: 50.2%

CN(C)c1ccc(NC2=NC(N)=NC3(CCCCC3)N2)cc1
inhibition [1]: 17.6%

CC1(C)N=C(N)N=C(Nc2cccc(Br)c2)N1
pKi [2]: 7.69 | pKi [3]: 6.58 | pKi [4]: < 5.00 | pKi [5]: 6.41 | pKi [6]: 6.16 | pKi [7]: 5.68 | pKi [8]: < 5.00 | pKi [9]: 6.11 | pKi [10]: 5.58 | pKi [11]: 6.18 | pKi [12]: 5.82 | inhibition [1]: 75.9%

Cc1ccccc1NC1=NC(N)=NC2(CCCCC2)N1
inhibition [1]: 39.9%

COc1ccccc1NC1=NC(N)=NC2(CCCCC2)N1
inhibition [1]: 20.7%

NC1=NC2(CCCCC2)NC(Nc2cccc(Br)c2)=N1
inhibition in vivo at 30 mg/kg [13]: 68% | pKi [2]: 8.21 | pKi [3]: 6.81 | pKi [4]: < 5.00 | pKi [5]: 6.64 | pKi [6]: 5.52 | pKi [7]: 6.40 | pIC50 [14]: < 6.00 | Activity [15]: Non-toxic | inhibition in vivo at 30 mg/kg [16]: 63% | pKi [8]: < 5.00 | pKi [9]: 6.68 | pKi [10]: 5.54 | pKi [11]: 6.49 | pKi [12]: < 5.00 | inhibition [1]: 97.4%

CCOC(=O)c1cccc(NC2=NC(N(C)C)=NC3(CCCCC3)N2)c1
pKi [2]: 7.41 | pKi [3]: 5.92 | pKi [4]: < 5.00 | pKi [5]: 6.23 | pKi [6]: 5.32 | pKi [7]: 6.29 | pKi [8]: < 5.00 | pKi [9]: 5.81 | pKi [10]: 5.42 | pKi [11]: 6.94 | pKi [12]: 5.02 | inhibition [1]: 91.8%
